ChEMBL document CHEMBL4251575, “Design, synthesis, and biological evaluation of 1,3-diarylisoquinolines as novel topoisomerase I catalytic inhibitors” (Eur J Med Chem, 2018)
Counter-ions that a name gives are not always drawn. The source made the active and inactive calls. The calls are words filed in the database; no cut-off is given here.

How the values were obtained:
[1] = tested on: MCF-10A; test: Cytotoxicity against human MCF10A cells after 72 hrs by cell counting kit-8 analysis; assay type: cell-based
In short: (§1)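 Cells seeded at 2×10^5 or 1×10^5 per well, grown overnight in medium with 10% FBS at 37 °C, 5% CO₂, then FBS-starved 4 h. Graded compound concentrations given for 72 h. CCK-8 then added for 4 h and absorbance read at 450 nm. IC50 from a four-parameter logistic fit; mean ± S.D. of three experiments, each in triplicate.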

[2] = tested on: T47D; test: Cytotoxicity against human T47D cells after 72 hrs by cell counting kit-8 analysis; assay type: functional, cell-based; in short: as §1
[3] = tested on: DU-145; test: Cytotoxicity against human DU145 cells after 72 hrs by cell counting kit-8 analysis; assay type: functional, cell-based; settings: DU-145, 72 h; in short: as §1
[4] = tested on: HCT-15; test: Cytotoxicity against human HCT15 cells after 72 hrs by cell counting kit-8 analysis; assay type: functional, cell-based; settings: HCT-15, 72 h; in short: as §1
[5] = target: T1, DNA topoisomerase 1 (Homo sapiens) (UniProt P11387); test: Inhibition of human recombinant DNA topoisomerase 1-mediated DNA relaxation at 100 uM incubated for 30 mins using pBR322 DNA substrate by ethidium bromide dye-based agarose gel electrophoresis relative to control camptothecin
T1 sequence (whole entry): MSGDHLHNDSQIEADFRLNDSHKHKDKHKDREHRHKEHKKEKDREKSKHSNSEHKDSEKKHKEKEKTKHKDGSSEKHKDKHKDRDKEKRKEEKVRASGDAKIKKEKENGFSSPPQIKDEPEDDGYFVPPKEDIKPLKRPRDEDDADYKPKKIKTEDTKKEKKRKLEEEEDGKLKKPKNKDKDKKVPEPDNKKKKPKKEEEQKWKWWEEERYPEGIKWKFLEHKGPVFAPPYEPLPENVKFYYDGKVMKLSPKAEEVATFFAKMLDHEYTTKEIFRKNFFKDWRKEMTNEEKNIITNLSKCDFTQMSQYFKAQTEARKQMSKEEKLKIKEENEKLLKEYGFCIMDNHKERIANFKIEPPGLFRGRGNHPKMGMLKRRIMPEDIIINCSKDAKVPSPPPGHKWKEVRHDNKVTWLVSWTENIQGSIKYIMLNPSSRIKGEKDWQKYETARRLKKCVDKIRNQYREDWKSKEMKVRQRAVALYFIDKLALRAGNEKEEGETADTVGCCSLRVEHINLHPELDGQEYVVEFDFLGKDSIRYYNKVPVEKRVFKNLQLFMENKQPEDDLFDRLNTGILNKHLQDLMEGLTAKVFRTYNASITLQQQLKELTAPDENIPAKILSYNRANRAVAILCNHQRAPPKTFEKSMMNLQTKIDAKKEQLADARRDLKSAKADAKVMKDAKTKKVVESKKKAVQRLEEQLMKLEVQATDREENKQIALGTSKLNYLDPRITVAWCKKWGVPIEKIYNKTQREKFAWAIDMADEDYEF
In short: (§2)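 pBR322 (100 ng) with recombinant human topo I (0.4 units) in 10 mM Tris-HCl pH 7.9, 150 mM NaCl, 0.1% BSA, 1 mM spermidine, 5% glycerol, 30 min at 37 °C. Stopped with sarcosyl/glycerol/dye and run on 1% agarose/TAE at 15 V for 7 h. EtBr-stained; supercoiled DNA quantified as % inhibition. Relative values are the ratio to the camptothecin control.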

[6] = target: DNA topoisomerase 2-alpha (Homo sapiens) (UniProt P11388); test: Inhibition of human DNA topoisomerase 2 alpha-mediated DNA relaxation at 100 uM incubated for 30 mins using pBR322 DNA substrate by ethidium bromide dye-based agarose gel electrophoresis relative to control etoposide
Chain of DNA topoisomerase 2-alpha (Homo sapiens) (P11388 whole entry): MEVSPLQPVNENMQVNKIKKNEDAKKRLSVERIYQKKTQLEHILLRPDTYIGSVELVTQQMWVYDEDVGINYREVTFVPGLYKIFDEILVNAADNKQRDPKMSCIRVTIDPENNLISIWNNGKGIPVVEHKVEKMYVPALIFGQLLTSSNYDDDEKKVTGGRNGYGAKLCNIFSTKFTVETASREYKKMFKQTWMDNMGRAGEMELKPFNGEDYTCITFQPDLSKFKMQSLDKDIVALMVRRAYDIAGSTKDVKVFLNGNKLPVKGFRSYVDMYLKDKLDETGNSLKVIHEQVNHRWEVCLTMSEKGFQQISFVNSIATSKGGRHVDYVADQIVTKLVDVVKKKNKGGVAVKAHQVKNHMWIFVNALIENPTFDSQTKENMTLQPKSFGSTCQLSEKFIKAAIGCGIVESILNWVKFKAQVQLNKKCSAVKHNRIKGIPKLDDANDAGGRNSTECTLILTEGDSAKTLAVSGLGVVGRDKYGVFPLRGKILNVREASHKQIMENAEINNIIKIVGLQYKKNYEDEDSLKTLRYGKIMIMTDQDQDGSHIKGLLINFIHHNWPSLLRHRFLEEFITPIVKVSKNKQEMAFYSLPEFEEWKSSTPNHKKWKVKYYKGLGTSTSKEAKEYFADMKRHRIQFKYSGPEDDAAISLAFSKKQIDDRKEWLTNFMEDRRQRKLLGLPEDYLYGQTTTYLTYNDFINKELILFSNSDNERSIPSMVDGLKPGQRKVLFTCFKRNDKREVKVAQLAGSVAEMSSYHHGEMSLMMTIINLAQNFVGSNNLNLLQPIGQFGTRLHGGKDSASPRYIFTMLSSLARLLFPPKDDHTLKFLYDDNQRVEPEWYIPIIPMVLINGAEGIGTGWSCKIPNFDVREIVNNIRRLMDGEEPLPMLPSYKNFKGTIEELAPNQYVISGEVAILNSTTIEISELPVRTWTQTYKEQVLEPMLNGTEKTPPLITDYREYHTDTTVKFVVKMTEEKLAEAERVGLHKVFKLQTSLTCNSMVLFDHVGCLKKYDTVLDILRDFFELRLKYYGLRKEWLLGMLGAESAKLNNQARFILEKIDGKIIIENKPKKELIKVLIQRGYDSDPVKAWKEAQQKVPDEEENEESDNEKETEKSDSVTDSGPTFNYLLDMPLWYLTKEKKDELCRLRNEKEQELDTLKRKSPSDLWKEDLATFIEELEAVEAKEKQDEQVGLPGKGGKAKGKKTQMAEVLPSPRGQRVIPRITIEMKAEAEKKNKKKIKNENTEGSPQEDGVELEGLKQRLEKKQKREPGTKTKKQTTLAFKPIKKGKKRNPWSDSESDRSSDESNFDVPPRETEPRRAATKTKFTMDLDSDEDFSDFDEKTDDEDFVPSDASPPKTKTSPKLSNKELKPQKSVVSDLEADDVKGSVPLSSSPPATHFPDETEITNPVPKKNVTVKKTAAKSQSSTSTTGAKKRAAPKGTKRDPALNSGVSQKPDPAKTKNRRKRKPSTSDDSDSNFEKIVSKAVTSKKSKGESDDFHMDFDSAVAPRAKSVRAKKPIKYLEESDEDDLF
In short: (§3)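 Stopped with EDTA and run on 1% agarose/TAE at 25 V for 4 h. EtBr-stained; supercoiled DNA quantified as % inhibition. Relative values are the ratio to the etoposide control.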

[7] = target: T1, DNA topoisomerase 1 (Homo sapiens); test: Inhibition of human recombinant DNA topoisomerase 1-mediated DNA relaxation at 100 uM incubated for 30 mins using pBR322 DNA substrate by ethidium bromide dye-based agarose gel electrophoresis; in short: as §2
[8] = target: DNA topoisomerase 2-alpha (Homo sapiens) (UniProt P11388); test: Inhibition of human DNA topoisomerase 2 alpha-mediated DNA relaxation at 100 uM incubated for 30 mins using pBR322 DNA substrate by ethidium bromide dye-based agarose gel electrophoresis; in short: as §3
[9] = species: Sus scrofa; test: Induction of porcine brain tubulin polymerization at 10 uM after 61 mins by spectroscopic analysis
In short: (§4)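 Porcine brain tubulin at 1.5 mg/mL final in cold PEM buffer (80 mM Na-PIPES pH 6.9, 1 mM MgCl₂, 30% glycerol, 1 mM EGTA) with 1 mM GTP. Compounds were dissolved in DMSO and diluted in PEM. They were pre-warmed 2 min at 37 °C before tubulin was added. DMSO vehicle and paclitaxel controls. A340 was read each minute for 61 min at 37 °C.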

[10] = target: DNA topoisomerase 2-alpha (Homo sapiens) (UniProt P11388); test: Inhibition of human DNA topoisomerase 2 alpha-mediated DNA relaxation at 20 uM incubated for 30 mins using pBR322 DNA substrate by ethidium bromide dye-based agarose gel electrophoresis relative to control etoposide; in short: as §3
[11] = target: DNA topoisomerase 2-alpha (Homo sapiens) (UniProt P11388); test: Inhibition of human DNA topoisomerase 2 alpha-mediated DNA relaxation at 20 uM incubated for 30 mins using pBR322 DNA substrate by ethidium bromide dye-based agarose gel electrophoresis; in short: as §3
[12] = species: Sus scrofa; test: Inhibition of porcine brain tubulin polymerization at 10 uM after 61 mins by spectroscopic analysis; in short: as §4
[13] = target: T1, DNA topoisomerase 1 (Homo sapiens); test: Inhibition of human recombinant DNA topoisomerase 1-mediated DNA relaxation at 20 uM incubated for 30 mins using pBR322 DNA substrate by ethidium bromide dye-based agarose gel electrophoresis relative to control camptothecin; in short: as §2
[14] = target: T1, DNA topoisomerase 1 (Homo sapiens); test: Inhibition of human recombinant DNA topoisomerase 1-mediated DNA relaxation at 20 uM incubated for 30 mins using pBR322 DNA substrate by ethidium bromide dye-based agarose gel electrophoresis; in short: as §2

Row | Ratio [5] | Ratio [6] | inhibition [7] | inhibition [8] | Activity [9] | Ratio [10] | inhibition [11] | inhibition [12] | Tubulin polymerization induction [9] | Ratio [13] | inhibition [14] | Compound | IC50 [1] | IC50 [2] | IC50 [3] | IC50 [4]
1 | 0.05 | 0 | 2.9% | 0% | – | – | – | – | – | – | – | COc1cccc(-c2nc(-c3ccc(OC)c(OC)c3)cc3cc(C)ccc23)c1 | > 50 µM | 7.86 µM | > 50 µM | 1.84 µM
2 | 0 | 0.11 | 0% | 7.4% | – | – | – | – | – | – | – | COc1ccc(-c2cc3ccccc3c(-c3ccc(OC)cc3)n2)cc1 | > 50 µM | 0.85 µM | – | 2.79 µM
3 | 0 | 0.12 | 0% | 7.7% | – | – | – | – | – | – | – | COc1ccc(-c2cc3ccccc3c(-c3cccc(N)c3)n2)cc1 | 18.8 µM | 0.95 µM | – | 2.35 µM
4 | – | – | – | – | Active | – | – | – | – | – | – | CC(=O)O[C@H]1C(=O)[C@@]2(C)[C@H]([C@H](OC(=O)c3ccccc3)[C@]3(O)C[C@H](OC(=O)[C@H](O)[C@@H](NC(=O)c4ccccc4)c4ccccc4)C(C)=C1C3(C)C)[C@]1(OC(C)=O)CO[C@@H]1C[C@@H]2O | – | – | – | –
5 | 0.03 | 0.38 | 1.7% | 34.5% | – | 0.01 | 0.4% | – | – | – | – | COc1ccc(-c2cc3cc(C)ccc3c(-c3cccc(O)c3)n2)cc1OC | 13.5 µM | 4.34 µM | 6.51 µM | 0.37 µM
6 | 0 | 0.59 | 0% | 37.3% | – | 0.9 | 30.9% | inactive | inactive | – | – | COc1cc(OC)cc(-c2cc3ccccc3c(-c3cccc(O)c3)n2)c1 | 6.77 µM | 0.76 µM | – | 0.84 µM
7 | 0.58 | 0 | 43.2% | 0% | – | – | – | – | – | 0 | 0% | COc1ccc(-c2cc3ccccc3c(-c3cccc(OC)c3)n2)cc1 | > 50 µM | 0.86 µM | > 50 µM | 1.3 µM
8 | 0.6 | 0.67 | 39.3% | 40.9% | – | 0.28 | 10.5% | – | – | 0 | 0% | COc1ccc(-c2cc3cc(C)ccc3c(-c3cccc(OCCCN(C)C)c3)n2)c(C)c1 | 6.07 µM | 0.29 µM | – | 0.87 µM
9 | 0 | 0.82 | 0% | 51.2% | – | 1.17 | 40% | inactive | inactive | – | – | COc1cc(OC)cc(-c2cc3ccccc3c(-c3ccc(O)cc3)n2)c1 | 7.28 µM | 0.78 µM | – | 2.78 µM
10 | 0.81 | 0.32 | 47.9% | 20.2% | – | – | – | – | – | 0.38 | 12.1% | COc1ccc(-c2cc3ccccc3c(-c3cccc(OCCCN(C)C)c3)n2)cc1 | 10.2 µM | 0.16 µM | – | 1.75 µM
11 | 0.05 | 0.81 | 3.7% | 49.6% | – | 0.35 | 13.2% | – | – | – | – | COc1ccc(-c2cc3cc(C)ccc3c(-c3cccc(OCCN(C)C)c3)n2)c(C)c1 | 6.35 µM | 0.6 µM | – | 2.2 µM
12 | – | – | – | – | – | – | – | 100% | – | – | – | COc1ccc(/C=C\c2cc(OC)c(OC)c(OC)c2)cc1O | – | – | – | –
13 | 1.13 | 0.2 | 73.4% | 12.3% | – | – | – | Active | inactive | 2.46 | 70.4% | COc1ccc(-c2cc3cc(C)ccc3c(-c3cccc(O)c3)n2)c(C)c1 | 5.05 µM | 0.56 µM | – | 1.75 µM
14 | 0.09 | 0 | 6.7% | 0% | – | – | – | – | – | – | – | COc1ccc(-c2cc3ccccc3c(-c3ccc(O)cc3)n2)cc1 | > 50 µM | 1.22 µM | > 50 µM | > 50 µM
15 | 0.04 | 0 | 2.3% | 0% | – | – | – | – | – | – | – | COc1ccc(-c2nc(-c3ccc(OC)c(OC)c3)cc3cc(C)ccc23)cc1 | > 50 µM | 3.34 µM | > 50 µM | 28.7 µM
16 | 0.11 | 0.11 | 7.2% | 6.9% | – | – | – | – | – | – | – | COc1ccc(-c2cc3cc(C)ccc3c(-c3cccc(N)c3)n2)cc1OC | 5.6 µM | 0.45 µM | – | 2.7 µM
17 | 0.12 | 1.07 | 9.4% | 84.3% | – | 0 | 0% | – | – | – | – | COc1ccc(-c2cc3ccccc3c(-c3cccc(O)c3)n2)cc1 | 7.83 µM | 0.58 µM | 5.36 µM | 1.2 µM
18 | 0 | 0.26 | 0% | 16.7% | – | – | – | – | – | – | – | COc1cc(OC)cc(-c2cc3ccccc3c(-c3cccc(OC)c3)n2)c1 | > 50 µM | 1.12 µM | – | 1.17 µM
19 | 0.06 | 0 | 4.6% | 0% | – | – | – | – | – | – | – | COc1cc(OC)cc(-c2cc3cc(OC)c(OC)cc3c(-c3cccc(O)c3)n2)c1 | 5.9 µM | 3.92 µM | 8.12 µM | 0.54 µM
20 | 0 | 0.37 | 0% | 23.6% | – | – | – | – | – | – | – | COc1cc(OC)cc(-c2cc3ccccc3c(-c3cccc(N)c3)n2)c1 | > 50 µM | 0.98 µM | – | 4.08 µM
21 | 1.22 | 1.24 | 79.6% | 75.8% | – | 0.41 | 15.3% | – | – | 0 | 0% | COc1ccc(-c2cc3cc(C)ccc3c(-c3ccc(OCCN(C)C)cc3)n2)cc1OC | 5.31 µM | 2.33 µM | – | 0.97 µM
22 | 0.005 | 0.4 | 0.3% | 36.5% | – | 0 | 0% | – | – | – | – | COc1ccc(-c2cc3cc(C)ccc3c(-c3ccc(O)cc3)n2)cc1OC | 18.1 µM | 4.42 µM | 5.98 µM | 2.52 µM
23 | – | – | – | – | – | – | – | – | – | – | – | COc1cccc2c1C(=O)c1c(O)c3c(c(O)c1C2=O)C[C@@](O)(C(=O)CO)C[C@@H]3O[C@H]1C[C@H](N)[C@H](O)[C@H](C)O1 [DOXORUBICIN HYDROCHLORIDE] | 0.93 µM | – | – | –
